# In article PMC4759708 (CPT: Pharmacometrics & Systems Pharmacology, 2015):
# Values joined by “and” are separate entries in the source; they are usually repeats but may differ in a detail not shown here. Equal values may be shown once. Read-outs that look alike come from different tables or passages of the source.
# Legend:
# [1] = tested on: LPS-stimulated TNFα release; conditions: read-out: IC50, TNFα release in the same (human whole blood) assay; cited from earlier work
# [2] = tested on: LPS-stimulated TNFα ex vivo; conditions: patients treated, same bioassay; cited from earlier work
# [3] = Population pharmacokinetics of oral BCT197 in healthy volunteers; format: in vivo, human
# How it was run: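 Healthy male and non-childbearing female volunteers aged 18–50 y (BMI 18–30 kg/m²) took ascending single doses or once-daily doses for 14 days. Oral solution was used for 0.1–3 mg and tablets for ≥5 mg. Plasma drug was fitted by nonlinear mixed-effects modelling (FOCE Lindström Bates), with lognormal between-subject variability and tablet mixed zero/first-order absorption. Bootstrap used 500 iterations.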
# [4] = tested on: ex vivo LPS-induced TNFα secretion; format: in vivo, human
# How it was run: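 Healthy adults received randomized, double-blind, placebo-controlled oral doses: ascending single doses of 0.1–75 mg, or once daily for 14 days. Blood was challenged with LPS ex vivo and TNFα measured. An indirect response model with negative feedback on outflow and a 24-h oscillatory baseline was fitted to drug and placebo data together. Individual Bayesian PK estimates served as input. IC50 was a fraction of predose baseline. Bootstrap used 500 iterations.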
# [5] = tested on: serum levels of TNFα; test: Serum TNFα levels after in vivo intravenous LPS challenge; design: species or system human; conditions: data not shown
# How it was run: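 Healthy subjects received a single oral dose, then an intravenous LPS challenge, and serum TNFα was measured. They fasted 10 h before dosing and 4 h after. Apart from the dosing fluid, no fluid was allowed from 2 h before to 2 h after dosing.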
# [6] = target: T1, p38α (Homo sapiens, UniProt Q16539); test: In-house p38α inhibition, ELISA; format: biochemical; conditions: read-out: IC50 on p38α (ELISA); in-house studies
# [7] = target: T1, p38α; test: In-house p38α inhibition, radiometric; format: biochemical; conditions: read-out: IC50 on p38α (radiometric); in-house studies
# [8] = tested on: LPS-stimulated TNFα release; test: LPS-stimulated TNFα release in the human whole blood assay; format: cell-based
# [9] = Thermodynamic solubility; format: physicochemical
# [10] = target: P-glycoprotein (Homo sapiens, UniProt P08183); test: Caco-2 model of intestinal uptake/efflux; format: in vitro ADME; conditions: unpublished data
# [11] = Safety and tolerability in healthy subjects; format: in vivo, human; conditions: data not shown
# [12] = Tissue distribution in pigmented and albino rats; format: in vivo; conditions: pigmented vs albino, unpublished data
# [13] = COPD patients; intermittent short-term dosing 75 mg on days 1 and 6; cited from earlier work
# [14] = population mean, final estimate
# T1 sequence (Q16539 whole entry): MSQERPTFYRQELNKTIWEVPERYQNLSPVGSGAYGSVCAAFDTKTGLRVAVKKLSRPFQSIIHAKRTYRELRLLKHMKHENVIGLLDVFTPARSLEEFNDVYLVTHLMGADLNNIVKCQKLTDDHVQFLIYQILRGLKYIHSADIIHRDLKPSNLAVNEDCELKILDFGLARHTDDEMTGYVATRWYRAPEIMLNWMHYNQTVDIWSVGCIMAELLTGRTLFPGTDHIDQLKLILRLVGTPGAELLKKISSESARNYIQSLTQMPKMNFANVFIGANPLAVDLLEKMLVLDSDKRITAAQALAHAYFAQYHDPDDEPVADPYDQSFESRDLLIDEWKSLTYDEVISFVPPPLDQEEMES
# Sequence of P-glycoprotein (P08183 whole entry): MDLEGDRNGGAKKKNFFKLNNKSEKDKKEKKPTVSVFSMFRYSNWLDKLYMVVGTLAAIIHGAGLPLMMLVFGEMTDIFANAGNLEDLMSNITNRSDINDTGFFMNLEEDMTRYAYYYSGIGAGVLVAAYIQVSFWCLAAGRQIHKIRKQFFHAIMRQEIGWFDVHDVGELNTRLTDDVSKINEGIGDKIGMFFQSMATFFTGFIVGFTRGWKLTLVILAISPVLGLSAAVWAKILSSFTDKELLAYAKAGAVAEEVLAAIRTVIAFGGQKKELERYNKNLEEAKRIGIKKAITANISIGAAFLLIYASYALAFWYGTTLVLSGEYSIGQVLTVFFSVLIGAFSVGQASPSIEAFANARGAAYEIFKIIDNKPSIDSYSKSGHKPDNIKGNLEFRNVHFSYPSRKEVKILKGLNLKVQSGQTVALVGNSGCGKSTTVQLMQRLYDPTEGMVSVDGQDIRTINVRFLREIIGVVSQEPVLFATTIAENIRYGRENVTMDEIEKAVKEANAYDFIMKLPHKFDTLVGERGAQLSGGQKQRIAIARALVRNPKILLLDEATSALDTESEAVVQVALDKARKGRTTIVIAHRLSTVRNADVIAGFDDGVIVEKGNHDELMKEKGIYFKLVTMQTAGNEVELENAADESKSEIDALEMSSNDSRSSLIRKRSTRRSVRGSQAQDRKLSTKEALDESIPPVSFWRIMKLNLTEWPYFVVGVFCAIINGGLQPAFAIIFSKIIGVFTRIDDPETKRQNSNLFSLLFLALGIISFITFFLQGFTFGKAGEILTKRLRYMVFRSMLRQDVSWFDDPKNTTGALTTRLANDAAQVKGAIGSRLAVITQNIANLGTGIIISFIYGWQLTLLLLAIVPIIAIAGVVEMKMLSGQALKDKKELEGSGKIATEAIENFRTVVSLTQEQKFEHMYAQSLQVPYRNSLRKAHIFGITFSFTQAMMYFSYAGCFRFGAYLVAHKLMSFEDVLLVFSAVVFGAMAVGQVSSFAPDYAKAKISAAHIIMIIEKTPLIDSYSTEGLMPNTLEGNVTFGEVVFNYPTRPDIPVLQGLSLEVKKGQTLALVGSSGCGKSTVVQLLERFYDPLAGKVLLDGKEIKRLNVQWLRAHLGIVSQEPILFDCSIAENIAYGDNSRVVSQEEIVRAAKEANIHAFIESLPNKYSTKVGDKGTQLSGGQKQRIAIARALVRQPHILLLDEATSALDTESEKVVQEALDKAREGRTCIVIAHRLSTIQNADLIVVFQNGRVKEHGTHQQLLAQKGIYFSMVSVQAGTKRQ
structure (smiles),measurement,setting,value
CNC(=O)c1ccc(C)c(-n2c(C)cc(OCc3ccc(F)cc3F)c(Br)c2=O)c1 [PH‐797804],IC50,[1],85 nM
"O=C(Nc1c(Cl)cncc1Cl)c1ccc(OC(F)F)c(OCC2CC2)c1 [rofluminast, roflumilast]",TNFα levels ex vivo,[2],significant suppression
Cc1c(F)cc(C(=O)NC2CC2)cc1-c1ccc(C(=O)NCC(C)(C)C)cn1 [losmapimod],IC50,[1],25 nM
Cc1ccc(C(=O)NC2CC2)cc1-n1ncc(C(=O)c2cccc(C#N)c2)c1N [BCT197],"Bmax, total binding capacity (tissue binding)",[3]; bootstrap median and 90% CI,507 [308;806] µg
same,"K1b, first order transfer rate from central compartment into shunt compartment",[3]; bootstrap median and 90% CI,0.0105 [0.00791;0.0132] 1/h
same,"Kt=Kint1, first-order oral absorption rate constant of tablet",[3]; bootstrap median and 90% CI,1.13 [0.934;1.42] 1/h
same,"Rate, zero order oral absorption rate (tablet)",[3]; bootstrap median and 90% CI,2310 [2170;2530] µg/h
same,"V1/F, volume of central compartment",[3]; bootstrap median and 90% CI,71.5 [58.1;98.7] L
same,"fc, fraction of oral dose (tablet) absorbed in a zero-order fashion",[3]; bootstrap median and 90% CI,0.342 [0.291;0.392]
same,"CL/F, oral drug clearance","[3]; bootstrap median and 90% CI, 500 iterations",1.77 [1.47;2.05] L/h
same,rise in drug levels in reaching steady-state,"[3]; once-daily regimen, on average",3 fold
same,time of double peak behavior postdose,[3]; plasma concentration profile,18 to 24 h
same,"Bmax, total binding capacity (tissue binding)",[3]; [14],500 µg
same,"K1b, first order transfer rate from central compartment into shunt compartment",[3]; [14],0.0106 h⁻¹
same,"Kt=Kint1, first-order oral absorption rate constant of tablet",[3]; [14],1.12 h⁻¹
same,"V1/F, volume of central compartment",[3]; [14],71.9 L
same,"V2/F, volume of peripheral compartment",[3]; [14],25.5 L
same,"CL/F, oral drug clearance","[3]; population mean, final estimate, healthy volunteers, oral 0.1-75 mg",1.76 L/h
same,"fc, fraction of oral dose (tablet) absorbed in a zero-order fashion","[3]; population mean, final estimate, modeled in logit domain and back transformed",0.344
same,"Ks, first-order oral absorption rate constant of solution","[3]; population mean, fixed",5 (fixed) 1/h
same,"Tlag, absorption lag time","[3]; population mean, fixed",0.232 (fixed) h
same,"Tpump, shunt compartment emptying lag time","[3]; population mean, fixed",18 (fixed) h
same,fraction (fc) of dose absorbed by the first-order process,"[3]; tablets, mixed-order absorption model, on average",66%
same,"IC50, concentration at half maximum inhibition",[4]; bootstrap median and 90% CI,44.3 [30.6;65.5] µg/L
same,"Imax, maximum inhibition",[4]; bootstrap median and 90% CI,0.668 [0.6121;0.752]
same,"Kout, first order degradation rate of drug response",[4]; bootstrap median and 90% CI,0.353 [0.170;0.592] 1/h
same,"Ktol, first order production rate of negative feedback",[4]; bootstrap median and 90% CI,0.00281 [0.00173;0.00529] 1/h
same,"Maximum inhibition from baseline (Imax), plateau in the typical individual",[4]; ex vivo LPS-induced TNFα secretion,about 66%
same,"t1/2,ktol (rate constant governing tolerance)","[4]; human, in vivo",10.5 days
same,"Imax, maximum inhibition",[4]; [14],0.663
same,"Kout, first order degradation rate of drug response",[4]; [14],0.348 h⁻¹
same,"Ktol, first order production rate of negative feedback",[4]; [14],0.00276 h⁻¹
same,"IC50, concentration at half maximum inhibition","[4]; population mean, final estimate, plasma concentration, modeled as fraction of predose baseline",44 µg/L and 44.3 µg/L
same,"t1/2,kout (hysteresis in drug effect)",[4]; single dose,2 h
same,inhibition of serum levels of TNFα following in vivo intravenous LPS challenge,[5]; single oral administration of 20 mg,96%
same,inhibition of serum levels of TNFα following in vivo intravenous LPS challenge,[5]; single oral administration of 75 mg,97%
same,IC50,[6],12 nM
same,IC50,[7],37 nM
same,IC50,"[8]; read-out: IC50 (total drug), LPS-stimulated TNFα release, human whole blood assay, total drug",51 nM
same,IC50,"[8]; read-out: free IC50, LPS-stimulated TNFα release, human whole blood assay, free drug",24 nM
same,pH-independent thermodynamic solubility,[9],~0.2 mg/mL
same,"saturation of low-affinity efflux pump, most likely P-glycoprotein",[10],not saturated up to 0.1 mg/mL
same,"Tolerability, continuous dosing",[11]; continuous dosing of 10 mg,acneiform skin rashes
same,"Tolerability, single high doses",[11]; single high doses up to 75 mg,well tolerated
same,tissue distribution / retention in melanin-containing tissues,[12],remained much longer detectable in the skin and eye of the pigmented but not albino animal
same,lung function (FEV1),[13],marked improvement
